# Screening data from PubChem BioAssay.
# Most compounds without a hit are left out; they make up all but 3.8% or so of the library.
# KCNK3 block: human KCNK3 channel inhibition, primary screen; CHO-KCNK3 thallium flux, FluxOR fluorescence; stronger effect = lower value; B-score at 10 µM; actives 0.84% (n = 340,000); AID 602410;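 active = B-score under library mean minus 4 SD, starting fluorescence ratio at most library mean plus 5 SD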;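 note: more negative B-score means stronger inhibition of thallium flux through KCNK3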
# Target sequence (O14649 whole entry, looked up): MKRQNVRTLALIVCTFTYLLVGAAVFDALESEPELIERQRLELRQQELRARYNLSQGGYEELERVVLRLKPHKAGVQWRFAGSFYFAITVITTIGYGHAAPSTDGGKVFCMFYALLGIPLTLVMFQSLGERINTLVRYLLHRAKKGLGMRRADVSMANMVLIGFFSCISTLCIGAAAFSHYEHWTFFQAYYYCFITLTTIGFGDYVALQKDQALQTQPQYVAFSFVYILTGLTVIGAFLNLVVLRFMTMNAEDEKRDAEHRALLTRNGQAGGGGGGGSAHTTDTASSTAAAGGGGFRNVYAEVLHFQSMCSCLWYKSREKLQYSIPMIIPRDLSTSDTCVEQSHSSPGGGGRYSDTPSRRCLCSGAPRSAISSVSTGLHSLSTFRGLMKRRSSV
# KCNQ1 inh: blocks the human KCNQ1 potassium channel | P51787 | CHO-K1 KCNQ1, FluxOR thallium flux fluorescence; stronger effect = higher value | B-score at 10 µM | actives 1.3% (n = 310,000);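 active = compounds whose thallium flux B-score, printed positive for inhibition, exceeds three library SD while starting fluorescence stays within three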;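 note: channel opened by potassium depolarization with thallium stimulus after 20 min compound exposure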
# KCNQ1 pot: potentiators or activators of human KCNQ1 potassium channel; P51787; CHO-K1 KCNQ1, thallium flux FluxOR fluorescence; stronger effect = higher value; B-score at 10 µM; actives 0.35% (n = 310,000); AID 2648;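 active = fluorescence ratio B-score, a plate-corrected score, at least three library SD, with initial intensity B-score within 5 SD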
#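 Schedule – 37 °C overnight plating, 90-min dark dye load, 20-min compound pretreatment · System – stable KCNQ1 CHO-K1 line · Probe or stimulus – thallium- and potassium-containing depolarizing buffer · Measured by – kinetic FluxOR fluorescence, 10 s baseline plus 110 s post-stimulus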
# Kir21 inh: inhibitors of mouse Kir2.1 inward-rectifier potassium channel; HEK293-Kir2.1, FluxOR thallium flux fluorescence; stronger effect = lower value; B-score at 10 µM; actives 0.85% (n = 310,000); P35561; AID 1672;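 active = fluorescence ratio B-score at or below minus 3 SD of library scores, with starting-brightness B-score within 2 SD, cut at about -4.2 in these data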;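 note: channel flux triggered by added potassium and thallium sulfate stimulus; B-score of peak minus minimum fluorescence over baseline after thallium stimulus; more negative B-score means stronger Kir2.1 block with less thallium influx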
# KCNK9 block: blocks the human KCNK9 two-pore domain potassium channel; HEK293 KCNK9, FluxOR thallium flux fluorescence; stronger effect = lower value; actives 1.2% (n = 310,000); Q9NPC2; AID 488922; B-score at 10 µM;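 active = ratio B-score over 3 SD below the library mean, with starting fluorescence within 5 SD of its mean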;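 note: negative B-score means less thallium flux so channel inhibition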
# hERG protect: compounds protecting human hERG from proarrhythmic drug block; CHO-hERG, FluxOR thallium flux, dofetilide IC70 present; activation (rescue from dofetilide block), less the hit threshold, % at 10 µM; actives 0.51% (n = 310,000); AID 1511;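 active = activation above the mean of controls blocked by dofetilide plus 5 SD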;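 note: thallium influx through hERG after potassium depolarization seen as dye fluorescence rise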
# KCNK3 confirm: human KCNK3 channel inhibition, confirmation assay; shares compounds with KCNK3 block; AID 651638; ratio percent of control, % at 10 µM; CHO-KCNK3 thallium flux, FluxOR fluorescence; 0% buffer, 100% carvedilol maximal block; actives 99% (n = 2,400);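 active = ratio percent of control, averaged over triplicates, above buffer control mean plus 5 SD, cut at about 64% in these data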;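 note: ratio is the fluorescence rise from min to max over baseline after thallium stimulus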
# KCNK3 noninduced: activity in cells without induced KCNK3 expression | AID 651747 | thallium flux ratio (lower = more inhibition) at 10 µM | shares compounds with KCNK3 block | non-induced KCNK3 parental cells, FluxOR thallium flux; stronger effect = lower value | actives 40% (n = 2,400);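 active = thallium flux ratio, averaged over three wells, more than 5 SD below the buffer control mean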;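 note: host cells are CHO cells without KCNK3 induction; ratio is peak minus trough fluorescence over baseline then normalized to buffer controls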
# * = called active by the depositor; i = inactive; . = not tested or not shown.
SMILES,KCNK3 block,KCNQ1 inh,KCNQ1 pot,Kir21 inh,KCNK9 block,hERG protect,KCNK3 confirm,KCNK3 noninduced
CCOC(=O)N1CCN(C(=O)Nc2ccc(NC(=O)N3CCN(C(=O)OCC)CC3)cc2)CC1,i,i,i,-0.07,i,-5,.,.
CCc1nnc(SCC(=O)Nc2ccccc2)n1CC1CCCO1 (configuration not stated),-8.7*,i,i,0.07,i,-8,79*,0.16*
COC(=O)c1cc(NC(=O)COC(=O)CCc2nc3ccccc3c(=O)[nH]2)cc(C(=O)OC)c1,i,.,.,.,.,.,.,.
O=C(Nc1ccc2nc(SCc3ccc(Cl)cc3)sc2c1)c1ccccc1C(=O)N1CCOCC1,-8.7*,6*,i,0.08,i,-23,97*,i
O=C(CSc1nc2ccccc2c(=O)n1CC1CCCO1)Nc1ccccc1 (configuration not stated),i,i,i,1.2,i,-5,.,.
COc1ccc(-c2csc(NC(=O)c3ccccc3Br)c2C(=O)O)cc1,i,i,i,1.1,i,-11,.,.
O=C1C(Cl)=C(NCCc2ccccc2)C(=O)c2ccccc21,-14*,.,.,.,.,.,161*,0.065*
COc1cc(/C=C2\SC(=O)N(c3ccc(Cl)cc3)C2=O)cc([N+](=O)[O-])c1O,i,.,.,.,.,.,.,.
CCCSc1nc(N2CCOCC2)c2c(c1C#N)CCCC2,-12*,i,i,0.05,i,-2,112*,0.15*
CCN1C(=O)C(CC(=O)Nc2ccc(OC)cc2)N(CCc2ccc(F)cc2)C1=S (configuration not stated),-9*,i,i,0.14,i,-31,116*,i
c1cnc(SCCCOc2ccc3ccccc3c2)nc1,-10*,i,i,1.2,i,-8,114*,0.14*
O=C1Nc2ccccc2C12OCC(COc1ccc(Cl)cc1)O2 (configuration not stated),-10*,i,i,1.3,i,-17,108*,i
COc1cc(OC)cc(-c2cc3cc(F)ccc3cn2)c1,i,.,.,.,.,.,.,.
COC(=O)c1sc2nc(N3CCCCC3)c3c(c2c1N)CCCC3,-11*,i,i,-0.67,i,-9,104*,i
Cc1ccc(NC(=O)CCSCCc2ccccn2)cc1,i,i,i,-1.4,i,-12,.,.
Cc1sc2nc(C3CC3)nc(N3CCN(S(=O)(=O)c4ccc(F)cc4)CC3)c2c1C,i,i,i,0.09,i,-14,.,.
CCCC(O)(c1ccc(Br)cc1)C(CN1CCOCC1)c1ccc(Cl)cc1 (configuration not stated),i,i,i,0.96,i,-8,.,.
C(=C/c1nccc2c1[nH]c1ccccc12)/c1ccc2c(c1)OCO2,-11*,i,i,-0.55,i,-13,99*,i
CCOC(=O)c1ccc(CC(=O)c2ccc(O)cc2O)o1,i,i,i,-0.26,i,-7,.,.
CCOc1ccc(NC(=O)C2CCN(S(C)(=O)=O)CC2)cc1,-9.3*,i,i,-1.8,i,-5,97*,i
O=C(c1ccc(F)cc1)C1CCN(C(=O)Nc2ccccc2Cl)CC1,i,i,i,-0.57,i,-3,.,.
Cn1cccc1-c1nc2ccc(NC(=O)c3ccccc3)cc2[nH]1,-11*,i,i,-1.3,i,-19,103*,i
CCC(C)c1ccc(NC(=O)Nc2cccnc2)cc1 (configuration not stated),-9.7*,i,i,-1.8,i,-16,119*,0.15*
CSc1nc(-c2ccccc2)nn1S(=O)(=O)c1ccccc1,i,i,i,0.91,i,-16,.,.
COc1cc(/C=C2/C(=O)NN(c3ccc(C)c(Cl)c3)C2=O)cc([N+](=O)[O-])c1O,i,i,i,0.94,i,-17,.,.
SMILES,KCNK3 block,KCNQ1 inh,KCNQ1 pot,Kir21 inh,KCNK9 block,hERG protect,KCNK3 confirm,KCNK3 noninduced
Cc1ccc(S(=O)(=O)N(CC(=O)NC2CCCCCC2)c2ccccc2F)cc1,i,i,i,-0.32,i,-11,.,.
COc1cc(S(=O)(=O)N(C)Cc2ccc3c(c2)OCCO3)ccc1NC(C)=O,i,.,.,.,.,.,.,.
CCOc1ccc(C(=O)n2cc(C(=O)OC)c3ccccc32)cc1,-10*,i,i,-0.83,i,-3,116*,0.15*
Cc1cc(SCC(=O)N/N=C/c2ccc(O)cc2O)nc2ccccc12,-12*,i,i,-2.5,i,-1,147*,0.1*
O=C(NCc1cccnc1)c1ccccn1,i,i,i,1.2,i,-2,.,.
CC(C)NC(=O)C(c1ccc(F)cc1)N(C(=O)CCC(=O)Nc1ccccn1)C1CCCC1 (configuration not stated),-13*,i,i,-0.85,i,-9,89*,i
O=c1oc2cc(Oc3c([N+](=O)[O-])cc(C(F)(F)F)cc3[N+](=O)[O-])ccc2c2c1CCCC2,-9.7*,11*,i,-3.5,i,-21,136*,0.14*
COc1cc(C(=O)N2c3ccccc3CCC2C)cc(OC)c1OC (configuration not stated),i,i,i,-0.31,i,-6,.,.
Cn1c(SCc2ccccc2)nc2ccsc2c1=O,-9.8*,i,i,-1.2,i,-11,104*,i
CN(Cc1ccccc1F)C(=O)COc1ccc(C(=O)c2ccccc2)cc1,-12*,i,i,-2,-7.7*,-11,119*,i
Cc1ccc(S(=O)(=O)N2CCOCC2)cc1NC(=O)COC(=O)Cc1ccc(Cl)cc1,i,.,.,.,.,.,.,.
CCOC(=O)c1sc(NC(=O)CSc2nnc(-c3ccco3)n2CC)c(C(=O)OCC)c1C,-12*,i,i,0.11,i,1,98*,i
Cc1ccc(OCC(=O)NNC(=O)c2ccccc2OCc2c(C)noc2C)cc1,-8.7*,i,i,0.02,i,-13,94*,i
CCOc1cccc(C(=O)Nc2cccc(NC(=O)c3ccco3)c2)c1,-12*,i,i,2.1,-6.8*,-23,76*,i
COc1ccc(-c2nn(-c3ccccc3)cc2CNCCN2CCOC2=O)c(F)c1,i,i,i,0.82,i,-11,.,.
O=C(CCCOc1ccccc1)Nc1cc(S(=O)(=O)N2CCOCC2)ccc1N1CCOCC1,i,.,.,.,.,.,.,.
